Residues, ends and D or L forms follow the SMILES beside them. *: point of attachment. Succinyl(O17-estradiol) = C[C@]12CC[C@@H]3c4ccc(O)cc4CC[C@H]3[C@@H]1CC[C@@H]2OC(=O)CCC(=O)*; Acetyl(estradiol-3-yloxy) = C[C@]12CC[C@@H]3c4ccc(OCC(=O)*)cc4CC[C@H]3[C@@H]1CC[C@@H]2O
Key:
Mus musculus [1] = experiment: Toxicity in ovariectomized ICR mouse assessed as kidney weight at 110.3 nmol/kg, po treated for 4 weeks measured after 1 day of last treatment; format: organism-based; settings: in vivo, 24 h
Mus musculus [2] = experiment: Antiosteoporosis activity in ovariectomized ICR mouse assessed as length of femur at 110.3 nmol/kg, po treated for 4 weeks measured after 1 day of last treatment; format: functional
Outline: (§1)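 Female mice, ovariectomized (sham: laparotomy only); from day 5 post-surgery dosed orally once daily with 110.3 nmol/kg in 0.2 ml 0.5% carboxymethylcellulose for 4 weeks (vehicle to OVX/sham). Left femur taken the day after the last dose, cleaned of muscle, length measured, defatted in chloroform–methanol (2:1, 2×3 h), dried 120 °C 6 h and weighed, ashed 800 °C 8 h and weighed. Mineral content = ash/dry weight; femur ash dissolved in 6 N HCl, diluted, calcium by o-methylphenolphthalein complexone. n = 12.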

Mus musculus [3] = experiment: Antiosteoporosis activity in ovariectomized ICR mouse assessed as phosphorous level in serum at 110.3 nmol/kg, po treated for 4 weeks measured after 1 day of last treatment by molybdenum blue method; format: functional
Outline: (§2)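 Ovariectomized female mice dosed orally with 110.3 nmol/kg in 0.5% carboxymethylcellulose once daily for 4 weeks, starting day 5 after surgery. Blood taken from the orbit the day after the last dose, stood 30 min, centrifuged 3000g for 20 min, serum stored at −20 °C. Calcium read by o-methylphenolphthalein complexone; phosphorus by molybdenum blue.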

Mus musculus [4] = experiment: Antiosteoporosis activity in ovariectomized ICR mouse assessed as calcium level in serum at 110.3 nmol/kg, po treated for 4 weeks measured after 1 day of last treatment by o-methyl-phenolphthalein method; format: functional; outline: as §2
Mus musculus [5] = experiment: Antiosteoporosis activity in ovariectomized ICR mouse assessed as mineral content in femur at 110.3 nmol/kg, po treated for 4 weeks measured after 1 day of last treatment; format: functional; outline: as §1
Mus musculus [6] = experiment: Toxicity in ovariectomized ICR mouse assessed as lung weight at 110.3 nmol/kg, po treated for 4 weeks measured after 1 day of last treatment; format: organism-based; settings: in vivo, 24 h
Outline: (§3)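 OVX mice dosed orally once daily with 110.3 nmol/kg in 0.5% carboxymethylcellulose for 4 weeks. The day after the last dose, mice were anesthetized with pentobarbital (40.0 mg/kg ip) and killed; uteri, lungs, livers and spleens were removed and weighed directly and their morphology noted.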

Mus musculus [7] = experiment: Antiosteoporosis activity in ovariectomized ICR mouse assessed as weight of femur ash at 110.3 nmol/kg, po treated for 4 weeks measured after 1 day of last treatment; format: functional; outline: as §1
Mus musculus [8] = experiment: Toxicity in ovariectomized ICR mouse assessed as effect on tail bleeding time at 110.3 nmol/kg, po treated for 4 weeks measured after 30 mins of last treatment; format: organism-based; settings: in vivo, 0.5 h
Outline: (§4)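 OVX mice received 110.3 nmol/kg orally in 0.5% carboxymethylcellulose daily for 4 weeks. At 30 and 90 min after the last dose, a 2 mm tail cut was made with the mouse in a tube holder; blood was blotted every 30 s until bleeding stopped, and the time was recorded as bleeding time.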

Mus musculus [9] = experiment: Antiosteoporosis activity in ovariectomized ICR mouse assessed as phosphorous content in femur at 110.3 nmol/kg, po treated for 4 weeks measured after 1 day of last treatment by molybdenum blue method; format: functional
Mus musculus [10] = experiment: Antiosteoporosis activity in ovariectomized ICR mouse assessed as calcium content in femur at 110.3 nmol/kg, po treated for 4 weeks measured after 1 day of last treatment by o-methyl-phenolphthalein; format: functional; outline: as §1
Mus musculus [11] = experiment: Toxicity in ovariectomized ICR mouse assessed as spleen weight at 110.3 nmol/kg, po treated for 4 weeks measured after 1 day of last treatment; format: organism-based; settings: in vivo, 24 h; outline: as §3
Mus musculus [12] = experiment: Toxicity in ovariectomized ICR mouse assessed as liver weight at 110.3 nmol/kg, po treated for 4 weeks measured after 1 day of last treatment; format: organism-based; settings: in vivo, 24 h; outline: as §3
Mus musculus [13] = experiment: Toxicity in ovariectomized ICR mouse assessed as effect on tail bleeding time at 110.3 nmol/kg, po treated for 4 weeks measured after 90 mins of last treatment; format: organism-based; settings: in vivo, 1.5 h; outline: as §4
Mus musculus [14] = experiment: Toxicity in ovariectomized ICR mouse assessed as effect on uterine weight at 110.3 nmol/kg, po treated for 4 weeks measured after 1 day of last treatment; format: organism-based; settings: in vivo, 24 h; outline: as §3
Mus musculus [15] = experiment: Antiosteoporosis activity in ovariectomized ICR mouse assessed as weight of dry femur at 110.3 nmol/kg, po treated for 4 weeks measured after 1 day of last treatment; format: functional
Outline: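 Left femur taken the day after the last dose, cleaned of muscle, length measured, defatted in chloroform–methanol (2:1, 2×3 h), dried 120 °C 6 h and weighed, ashed 800 °C 8 h and weighed. Mineral content = ash/dry weight; femur ash dissolved in 6 N HCl, diluted, calcium by o-methylphenolphthalein complexone. n = 12.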

| Compound | Activity (Mus musculus [1]) [g] | Activity (Mus musculus [2]) [cm] | Activity (Mus musculus [3]) [mM] | Activity (Mus musculus [4]) [mM] | Activity (Mus musculus [5]) [%] | Activity (Mus musculus [6]) [g] | Activity (Mus musculus [7]) [mg] | Time (Mus musculus [8]) [s] | Activity (Mus musculus [9]) [%] | Activity (Mus musculus [10]) [%] | Activity (Mus musculus [11]) [g] | Activity (Mus musculus [12]) [g] | Time (Mus musculus [13]) [s] | Activity (Mus musculus [14]) [g] | Activity (Mus musculus [15]) [mg] |
| --- | --- | --- | --- | --- | --- | --- | --- | --- | --- | --- | --- | --- | --- | --- | --- |
| C[C@]12CC[C@@H]3c4ccc(OCC(=O)N[C@@H](CCCNC(=N)N)C(=O)NCC(=O)N[C@@H](CC(=O)O)C(=O)N[C@@H](Cc5ccccc5)C(=O)N[C@@H](CCCNC(=N)N)C(=O)NCC(=O)N[C@@H](CC(=O)O)C(=O)N[C@@H](Cc5ccccc5)C(=O)O)cc4CC[C@H]3[C@@H]1CC[C@@H]2O ({Acetyl(estradiol-3-yloxy)}-RGDFRGDF-OH) | 0.169 | 1.641 | 3.01 | 3.05 | 0.623 | 0.119 | 36.74 | 592 | 21.33 | 63.92 | 0.131 | 1.439 | 585 | 0.061 | 56.96 |
| CC(C)[C@H](NC(=O)[C@H](CC(=O)O)NC(=O)CNC(=O)[C@H](CCCNC(=N)N)NC(=O)CCC(=O)O[C@H]1CC[C@H]2[C@@H]3CCc4cc(O)ccc4[C@H]3CC[C@]12C)C(=O)O ({Succinyl(O17-estradiol)}-RGDV-OH) | 0.178 | 1.672 | 3.04 | 3.26 | 0.612 | 0.125 | 33.7 | 551 | 20.14 | 57.49 | 0.149 | 1.55 | 560 | 0.064 | 54.01 |
| C[C@]12CC[C@@H]3c4ccc(OCC(=O)N[C@@H](CCCNC(=N)N)C(=O)NCC(=O)N[C@@H](CC(=O)O)C(=O)N[C@@H](Cc5ccccc5)C(=O)O)cc4CC[C@H]3[C@@H]1CC[C@@H]2O ({Acetyl(estradiol-3-yloxy)}-RGDF-OH) | 0.159 | 1.669 | 3.19 | 3.24 | 0.596 | 0.112 | 33.56 | 557 | 20.09 | 57.42 | 0.177 | 1.336 | 560 | 0.067 | 53.87 |
| C[C@]12CC[C@@H]3c4ccc(OCC(=O)N[C@@H](CCCNC(=N)N)C(=O)NCC(=O)N[C@@H](CC(=O)O)C(=O)N[C@@H](CO)C(=O)N[C@@H](CCCNC(=N)N)C(=O)NCC(=O)N[C@@H](CC(=O)O)C(=O)N[C@@H](CO)C(=O)O)cc4CC[C@H]3[C@@H]1CC[C@@H]2O ({Acetyl(estradiol-3-yloxy)}-RGDSRGDS-OH) | 0.17 | 1.657 | 2.91 | 3.01 | 0.626 | 0.11 | 36.42 | 564 | 21.56 | 63.12 | 0.133 | 1.448 | 559 | 0.062 | 56.6 |
| C[C@]12CC[C@@H]3c4ccc(OCC(=O)N[C@@H](CCCNC(=N)N)C(=O)NCC(=O)N[C@@H](CC(=O)O)C(=O)N[C@@H](CO)C(=O)O)cc4CC[C@H]3[C@@H]1CC[C@@H]2O ({Acetyl(estradiol-3-yloxy)}-RGDS-OH) | 0.193 | 1.646 | 2.98 | 3.23 | 0.605 | 0.128 | 34.08 | 582 | 20.24 | 58.76 | 0.142 | 1.492 | 577 | 0.064 | 53.89 |
| C[C@]12CC[C@@H]3c4ccc(O)cc4CC[C@H]3[C@@H]1CC[C@@H]2OC(=O)CCC(=O)N[C@@H](CCCNC(=N)N)C(=O)NCC(=O)N[C@@H](CC(=O)O)C(=O)N[C@@H](CO)C(=O)O ({Succinyl(O17-estradiol)}-RGDS-OH) | 0.182 | 1.659 | 3.01 | 3.18 | 0.604 | 0.12 | 34.17 | 575 | 20.37 | 59.34 | 0.15 | 1.537 | 561 | 0.063 | 53.78 |
| C[C@]12CC[C@@H]3c4ccc(O)cc4CC[C@H]3[C@@H]1CC[C@@H]2OC(=O)CCC(=O)N[C@@H](CCCNC(=N)N)C(=O)NCC(=O)N[C@@H](CC(=O)O)C(=O)N[C@@H](Cc1ccccc1)C(=O)O ({Succinyl(O17-estradiol)}-RGDF-OH) | 0.16 | 1.64 | 3.01 | 3.21 | 0.605 | 0.109 | 33.87 | 576 | 20.56 | 59.36 | 0.135 | 1.266 | 568 | 0.06 | 54 |
| C[C@]12CC[C@@H]3c4ccc(O)cc4CC[C@H]3[C@@H]1CC[C@@H]2OC(=O)CCC(=O)N[C@@H](CCCNC(=N)N)C(=O)NCC(=O)N[C@@H](CC(=O)O)C(=O)N[C@@H](CO)C(=O)N[C@@H](CCCNC(=N)N)C(=O)NCC(=O)N[C@@H](CC(=O)O)C(=O)N[C@@H](CO)C(=O)O ({Succinyl(O17-estradiol)}-RGDSRGDS-OH) | 0.174 | 1.665 | 2.6 | 3 | 0.625 | 0.116 | 36.48 | 562 | 21.4 | 65.16 | 0.149 | 1.479 | 556 | 0.065 | 56.41 |
| C[C@]12CC[C@@H]3c4ccc(O)cc4CC[C@H]3[C@@H]1CC[C@@H]2O [ESTRADIOL] | 0.173 | 1.642 | 3.01 | 3.24 | 0.608 | 0.12 | 32.22 | 417 | 19.81 | 57.28 | 0.144 | 1.552 | 441 | 0.108 |  |

Reference: ChEMBL document CHEMBL1137729, “Synthesis, evaluation and 3D QSAR analysis of novel estradiol-RGD octapeptide conjugates with oral anti-osteoporosis activity” (Eur J Med Chem, 2009)
